Activity and TGI data for one molecule are collected here from ChEMBL document CHEMBL4038303, “Simultaneous Drug Targeting of the Promoter MYC G-Quadruplex and BCL2 i-Motif in Diffuse Large B-Cell Lymphoma Delays Tumor Growth” (J Med Chem, 2017).

What is called TGI is how far tumour growth fell short of that in controls.

Series [1] deals with HT. As to the kind of experiment: Down regulation of BLC2 mRNA level in human HT cells up to 3 uM after 24 hrs by qPCR method. Format: functional, cell-based. The essentials: (§1)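 DLBCL lines grown in RPMI with 10% FBS (SUDHL4 15% FBS) and penicillin/streptomycin. Cells exposed for 24 h to rising concentrations up to 3 μM; DMSO as vehicle control. Total RNA isolated, target mRNA measured by TaqMan real-time qPCR, normalized to TBP and expressed relative to untreated cells; triplicate experiments, two-tailed t test.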
(Quantitative PCR measures a nucleic acid by following its amplification.)

The species named for series [2] is Homo sapiens. As to the kind of experiment: Binding affinity to c-myc G-quadruplex DNA in BCL2 translocation-positive human SUDHL4 cells assessed as downregulation of MYC mRNA levels up to 3 uM after 24 hrs by qPCR method relative to control. The method, boiled down:
as §1

Series [3] is filed under the species Homo sapiens. As to the kind of experiment: Binding affinity to BLC2 i-motif promoter DNA in BCL2 and MYC translocation-positive human VAL cells assessed as downregulation of BLC2 mRNA levels up to 3 uM after 24 hrs by qPCR method. The method, boiled down: as §1
The species entered for series [4] is Homo sapiens. As to the kind of experiment: Binding affinity to c-myc G-quadruplex DNA in BCL2 translocation-positive human SUDHL4 cells assessed as downregulation of MYC mRNA levels after 24 hrs by qPCR method. The essentials:
as §1

The species entered for series [5] is Homo sapiens. The series is described as follows: Binding affinity to c-myc G-quadruplex DNA in MYC translocation-positive and BCL2 amplification-positive human U2932 cells assessed as downregulation of MYC mRNA levels after 24 hrs by qPCR method. The essentials:
as §1

Series [6] is filed under the species Homo sapiens. The series is described as follows: Binding affinity to c-myc G-quadruplex DNA in human HT cells assessed as downregulation of MYC mRNA levels at 0.25 to 3 uM after 6 hrs by qPCR method. Format: cell-based.
For series [7], the species on record is Homo sapiens. As to the kind of experiment: Binding affinity to c-myc G-quadruplex DNA in human VAL cells assessed as downregulation of MYC mRNA levels at 0.25 to 3 uM after 6 hrs by qPCR method. Format: cell-based.
Series [8] has as its system U2932. The series is described as follows: Potentiation of CPA-induced antitumor activity against human U2932 cells xenografted in SCID mouse assessed as reduction in tumor burden at 2.5 mg/kg, ip administered for 5 consecutive days measured up to 10 days post first treatement. Format: functional, organism-based. The essentials: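 SCID mice bearing subcutaneous left-flank U2932 xenografts (10 × 10^6 cells in saline), pair-matched by tumor volume. Test agent given ip daily for 5 days with 50 mg/kg CPA; diluent-treated and CPA-alone controls. Tumor volume estimated as a2 × b/2 from smallest and largest diameters. Grubbs' test for outliers; two-tailed Student's t test.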
On the technique in general: A xenograft is tissue or cells of one species grown in another, often human tumour cells in immunodeficient mice.

In series [9] the test system is Mus musculus. The series is described as follows: Toxicity in scid mouse xenografted with human U2932 cells assessed as change in body weight at 2.5 to 5 mg/kg, ip administered for 5 consecutive days in presence of CPA. Format: organism-based. Conditions: in vivo. The method, boiled down: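 SCID mice aged 6−8 weeks with serum Ig ≤20 μg/mL received U2932 cells (10 × 10^6 in 100 μL saline) subcutaneously in the left flank. Mice were pair-matched by tumor volume. Compound at 2.5 or 5 mg/kg with 50 mg/kg cyclophosphamide was given ip daily for 5 days. Controls received the diluents. Grubbs' test was used to exclude outliers.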

Series [10] is filed under the species Homo sapiens. The series is described as follows: Stabilization of c-myc G-quadruplex DNA in BCL2 translocation-positive human SUDHL4 cells assessed as potentiation of CPA-induced apoptosis by measuring increase in caspase-3 activity at 3 uM after 24 hrs in presence of NSC-59276 by AFC based fluorescence assay (reference value: 30%).
The subject of series [11] is U2932. As to the kind of experiment: Potentiation of CPA-induced antitumor activity against human U2932 cells xenografted in SCID mouse assessed as tumor growth inhibition at 7.5 mg/kg, ip for 5 days cotreated with 10 mg/kg NSC-59276 measured on day 15 post first treatment (reference value: 44%). Format: functional. The essentials:
(§2)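 U2932 DLBCL cells (10 × 10^6 in 100 μL sterile saline, viability >91%) injected subcutaneously into left flank of SCID mice (6−8 weeks, immunoglobulin ≤20 μg/mL). Mice pair-matched by tumor volume. Drugs given ip daily for 5 days, CPA 30 mg/kg; controls received all diluents. Tumor volume = a2 × b/2 (a smallest, b largest diameter); n = 5−8; Grubbs' test for outliers.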

Series [12] deals with U2932. The series is described as follows: Antitumor activity against human U2932 cells xenografted in SCID mouse assessed as reduction in tumor burden at 5 to 7.5 mg/kg, ip for 5 days cotreated with 10 mg/kg NSC-59276 measured on day 9 to 15 post first treatment. Format: functional, organism-based. The method, boiled down:
as §2

For series [13], the system named is Mus musculus. As to the kind of experiment: Reduction in Myc mRNA level in tumor of SCID mouse xenografted with human U2932 cells at 5 to 7.5 mg/kg, ip administered for 5 consecutive days cotreated with CPA and NSC-59276 by qPCR method. Format: functional, organism-based. The essentials:
(§3)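 Tumors from U2932 xenograft SCID mice given ip treatment daily for 5 days were harvested. Total RNA was taken from the same tumor preparations used for protein lysates, and MYC or BCL2 mRNA was quantified by TaqMan qPCR normalized to TBP. Comparisons were made with diluent-treated mice or CPA-only mice.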

The test system of series [14] is Mus musculus. As to the kind of experiment: Reduction in Bcl2 mRNA level in tumor of SCID mouse xenografted with human U2932 cells at 5 to 7.5 mg/kg, ip administered for 5 consecutive days cotreated with CPA and NSC-59276 by qPCR method. Format: functional, organism-based. The method, boiled down: as §3
Series [15] has as its system U2932. As to the kind of experiment: Potentiation of CPA-induced antitumor activity against human U2932 cells xenografted in SCID mouse assessed as reduction in tumor burden AUC at 5 to 7.5 mg/kg, ip for 5 days cotreated with 10 mg/kg NSC-59276 measured on day 9 to 15 post first treatment. Format: functional, organism-based. The method, boiled down: as §2
Series [16] concerns Mus musculus. As to the kind of experiment: Toxicity in scid mouse xenografted with human U2932 cells assessed as change in body weight at 5 mg/kg, ip administered for 5 consecutive days cotreated with NSC-59276 and CPA. Format: organism-based. The settings on record: in vivo. The essentials: (§4)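 SCID mice (6−8 weeks, female or male, serum immunoglobulin ≤20 μg/mL by ELISA) implanted subcutaneously in left flank with 10 × 10^6 U2932 cells in 100 μL saline; pair-matched by tumor volume; dosed ip daily for 5 days; controls received all compound diluents; tumor volume a2 × b/2; outliers by Grubbs' test; two-tailed t test with Šidák–Bonferroni correction.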

Series [17] deals with Mus musculus. As to the kind of experiment: Toxicity in SCID mouse xenografted with human U2932 cells assessed as survival at 7.5 mg/kg, ip administered for 5 consecutive days in presence of CPA. Format: organism-based. The settings on record: in vivo. The essentials:
as §4

In series [18] the test system is Mus musculus. The series is described as follows: Toxicity in scid mouse xenografted with human U2932 cells assessed as survival at 10 mg/kg, ip administered for 5 consecutive days cotreated with NSC-59276 and CPA. Format: organism-based. Conditions: in vivo. The method, boiled down: as §4
The test system of series [19] is Mus musculus. As to the kind of experiment: Toxicity in scid mouse xenografted with human U2932 cells assessed as change in body weight at 10 mg/kg, ip administered for 5 consecutive days cotreated with NSC-59276 and CPA. Format: organism-based. The settings on record: in vivo. The essentials: as §4
The subject of series [20] is Mus musculus. As to the kind of experiment: Reduction in Bcl2 mRNA level in SCID mouse xenografted with human U2932 cells at 10 mg/kg, ip administered for 5 consecutive days cotreated with CPA and NSC-59276 by qPCR method. Format: functional, organism-based. The method, boiled down: as §3

SMILES strings stand for the structures. Activity calls are given as the source filed them. No cut-off for these calls is given here.

In the case of `Cc1c2ccncc2c(C)c2c1[nH]c1ccc(OCCN(C)C)cc12.Cl.Cl`, the outcome in series [1], in series [3] and in series [12] was inactive. Besides, the Activity in [2] is under 90%; in series [4] it was “Dose-dependent effect”; in [5], “Dose-dependent effect”; in [9] it was “Non-Toxic”; in [10], 100%; in series [16], “Non-Toxic”. The Activity result in series [17] was “Non-Toxic”; in series [18] it was “Toxic”; in series [19] it was “Toxic”. Besides, the result in series [6], in series [7], in series [8], in series [13], in [14] and in series [15] was Active. For the same molecule, the result in [20] was Active. The TGI in series [11] came out at 37%.
